Data published in article PMC2229510 (The Journal of General Physiology, 2001).
Like-named read-outs stand apart in the source and are kept apart here.

Experiments:
[1] = target: aspartate receptor QQQE receptor–kinase signaling complex (Salmonella typhimurium, UniProt P02941, E302Q); assay: in vitro receptor-coupled kinase assay, attractant titration, QQQE receptor; format: biochemical, S. typhimurium
[2] = target: aspartate receptor EEQE receptor–kinase signaling complex (Salmonella typhimurium, UniProt P02941, Q295E); assay: in vitro receptor-coupled kinase assay, attractant titration, EEQE receptor; format: biochemical, S. typhimurium
[3] = target: aspartate receptor–kinase signaling complex (Salmonella enterica subsp. enterica serovar Typhimurium, UniProt P02941); format: biochemical, S. typhimurium; conditions: pure off-state, extrapolated from the correlation
[4] = target: aspartate receptor QEEE receptor–kinase signaling complex (Salmonella typhimurium, UniProt P02941, Q309E); assay: in vitro receptor-coupled kinase assay, attractant titration, QEEE receptor; format: biochemical, S. typhimurium
[5] = target: aspartate receptor EQQQ receptor–kinase signaling complex (Salmonella typhimurium, UniProt P02941, E302Q/E491Q/Q295E); assay: in vitro receptor-coupled kinase assay, attractant titration, EQQQ receptor; format: biochemical, S. typhimurium
[6] = target: aspartate receptor EEEQ receptor–kinase signaling complex (Salmonella typhimurium, UniProt P02941, E491Q/Q295E/Q309E); assay: in vitro receptor-coupled kinase assay, attractant titration, EEEQ receptor; format: biochemical, S. typhimurium
[7] = target: aspartate receptor QEQQ receptor–kinase signaling complex (Salmonella typhimurium, UniProt P02941, E491Q); assay: in vitro receptor-coupled kinase assay, attractant titration, QEQQ receptor; format: biochemical, S. typhimurium
[8] = target: aspartate receptor QQEE receptor–kinase signaling complex (Salmonella typhimurium, UniProt P02941, E302Q/Q309E); assay: in vitro receptor-coupled kinase assay, attractant titration, QQEE receptor; format: biochemical, S. typhimurium
[9] = target: aspartate receptor EQEQ receptor–kinase signaling complex (Salmonella typhimurium, UniProt P02941, E302Q/E491Q/Q295E/Q309E); assay: in vitro receptor-coupled kinase assay, attractant titration, EQEQ receptor; format: biochemical, S. typhimurium
[10] = target: aspartate receptor EEQQ receptor–kinase signaling complex (Salmonella typhimurium, UniProt P02941, E491Q/Q295E); assay: in vitro receptor-coupled kinase assay, attractant titration, EEQQ receptor; format: biochemical, S. typhimurium
[11] = target: aspartate receptor EQQE receptor–kinase signaling complex (Salmonella typhimurium, UniProt P02941, E302Q/Q295E); assay: in vitro receptor-coupled kinase assay, attractant titration, EQQE receptor; format: biochemical, S. typhimurium
[12] = target: aspartate receptor QEQE (wild type) receptor–kinase signaling complex (Salmonella typhimurium, UniProt P02941); assay: in vitro receptor-coupled kinase assay, attractant titration, QEQE; format: biochemical, S. typhimurium
Outline: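 Native E. coli membranes carrying the receptor (about 10% of total protein) were mixed with purified CheA, CheW and excess CheY to reconstitute the signaling complex, with receptor in the low micromolar range. Kinase activity was read as radiolabeled phospho-CheY at 10-s initial-rate points across α-methyl-aspartate concentrations, normalized to the no-attractant maximum, with three measurements per point. K1/2 and Hill coefficient came from a multisite Hill fit using free attractant concentration.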

[13] = target: aspartate receptor EQEE receptor–kinase signaling complex (Salmonella typhimurium, UniProt P02941, E302Q/Q295E/Q309E); assay: in vitro receptor-coupled kinase assay, attractant titration, EQEE receptor; format: biochemical, S. typhimurium
[14] = target: aspartate receptor QQQQ receptor–kinase signaling complex (Salmonella typhimurium, UniProt P02941, E302Q/E491Q); assay: in vitro receptor-coupled kinase assay, attractant titration, QQQQ receptor; format: biochemical, S. typhimurium
[15] = target: aspartate receptor QQEQ receptor–kinase signaling complex (Salmonella typhimurium, UniProt P02941, E302Q/E491Q/Q309E); assay: in vitro receptor-coupled kinase assay, attractant titration, QQEQ receptor; format: biochemical, S. typhimurium
[16] = target: aspartate receptor QEEQ receptor–kinase signaling complex (Salmonella typhimurium, UniProt P02941, E491Q/Q309E); assay: in vitro receptor-coupled kinase assay, attractant titration, QEEQ receptor; format: biochemical, S. typhimurium
[17] = target: QQQQ receptor (Salmonella typhimurium, UniProt P02941, E302Q/E491Q); assay: L-aspartate binding to QQQQ receptor; conditions: given binding constant for QQQQ receptor

## CC(N)(CC(=O)O)C(=O)O (racemic) [α-methyl-aspartate, α-methyl-D,L-aspartate]
[1]
  IC50: 98 ± 4 µM
[1]; QQQE receptor, attractant titration, Hill fit
  Measured Hill coefficient: 3.3 ± 0.4
[2]
  IC50: 23 ± 2 µM
[2]; EEQE receptor, attractant titration, Hill fit
  Measured Hill coefficient: 1.8 ± 0.1
[3]
  K1/2 of the off-state (inactivated conformation): micromolar to submicromolar range
[3]; listed as α-methyl aspartate
  K1/2 of the off-state (inactivated conformation): submicromolar to micromolar range
[4]
  IC50: 9 ± 1 µM
[4]; QEEE receptor, attractant titration, Hill fit
  Measured Hill coefficient: 1.7 ± 0.1
[5]
  IC50: 39 ± 4 µM
[5]; EQQQ receptor, attractant titration, Hill fit
  Measured Hill coefficient: 2.0 ± 0.3
[6]
  IC50: 9 ± 3 µM
[6]; EEEQ receptor, attractant titration, Hill fit
  Measured Hill coefficient: 1.1 ± 0.4
[7]
  IC50: 62 ± 3 µM
[7]; QEQQ receptor, attractant titration, Hill fit
  Measured Hill coefficient: 2.2 ± 0.3
[8]
  IC50: 31 ± 2 µM
[8]; QQEE receptor, attractant titration, Hill fit
  Measured Hill coefficient: 2.2 ± 0.2
[9]
  IC50: 14 ± 1 µM
[9]; EQEQ receptor, attractant titration, Hill fit
  Measured Hill coefficient: 2.9 ± 0.3
[10]
  IC50: 19 ± 2 µM
[10]; EEQQ receptor, attractant titration, Hill fit
  Measured Hill coefficient: 1.9 ± 0.2
[11]
  IC50: 14 ± 2 µM
[11]; EQQE receptor, attractant titration, Hill fit
  Measured Hill coefficient: 2.1 ± 0.3
[12]
  IC50: 23 ± 4 µM
[12]; QEQE (wild type) receptor, attractant titration, Hill fit
  Measured Hill coefficient: 1.8 ± 0.1
[13]
  IC50: 16 ± 4 µM
[13]; EQEE receptor, attractant titration, Hill fit
  Measured Hill coefficient: 1.6 ± 0.4
[14]
  IC50: 97 ± 4 µM
[14]; QQQQ receptor, attractant titration, Hill fit
  Measured Hill coefficient: 2.2 ± 0.2
[15]
  IC50: 54 ± 6 µM
[15]; QQEQ receptor, attractant titration, Hill fit
  Measured Hill coefficient: 2.0 ± 0.5
[16]
  IC50: 19 ± 2 µM
[16]; QEEQ receptor, attractant titration, Hill fit
  Measured Hill coefficient: 2.4 ± 0.5

## N[C@@H](CC(=O)O)C(=O)O [L-aspartate]
[17]
  free energy driving force toward the off-state on binding: exceeding 8 kcal mol^−1
